Calls of active or inactive are those of the source. The calls are words filed in the database; no cut-off is given here.
Columns and labels:
PANC-1 [1] = assay: Cytotoxicity against human PANC-1 cells assessed as inhibition of cell viability at upto 100 uM incubated for 24 hrs by MTT assay; format: toxicity, cell-based; conditions: panc-1, 24 h
How it was run: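 PANC-1 cells seeded at 9 × 10³ per well, triplicate, 24 h at 37 °C, 5% CO₂. Treated with 5, 10, 20, 40, 60, 80 and 100 μM for another day. MTT (5 mg mL⁻¹ stock) 3 h at 37 °C, plates centrifuged, formazan dissolved in DMSO 30 min dark, A570. Viability compared by one-way ANOVA with Tukey test.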

Rattus norvegicus [2] = assay: Antioxidant activity in fasted STZ-induced diabetic Wistar rat model assessed as decrease in high glucose induced ROS production in pancreas by measuring minimum fractional index at 10 mg/kg, po administration for 21 days and measured on day 35; format: functional; conditions: time 35 day
How it was run: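 Rat pancreas mashed through a 70 μm strainer in FACS buffer. Processed by centrifugation (300 × g and 800 × g, 21 °C), 42% Percoll and 5 min RBC lysis. Cells washed, stained with DCFH-DA, and ROS read on a flow cytometer.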

Rattus norvegicus [3] = assay: Antidiabetic activity against STZ-induced oxidative stress in Wistar rats model assessed as increase in SOD level in pancreatic tissue at 10 mg/kg, po administered for 21 days measured on day 35 by absorbance based UV-spectroscopic analysis; conditions: time 35.0 day
[4] = Toxicity against STZ-induced diabetic Wistar rat model assessed as body weight loss at 10 mg/kg, po measured on day 14; format: organism-based; conditions: in vivo, 336 h, time 14 day
How it was run: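 STZ given on day 1; oral treatment started day 14, with vehicle 0.5% CMC in controls. Six groups: normal, vehicle, STZ, STZ + two test compounds, STZ + pioglitazone. Blood glucose (tail puncture, glucometer) and body weight recorded on days 1, 4, 14 and 35. One-way ANOVA.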

Rattus norvegicus [5] = species: Rattus norvegicus; assay: Anti-diabetic activity against STZ-induced diabetic Wistar rat model assessed as alteration in kidney morphology […] by H and E staining based analysis; format: functional, organism-based
How it was run: (§1)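 Pancreas, liver and kidney from STZ-diabetic rats treated as in the in vivo schedule. Sections stained with haematoxylin and eosin and examined by light microscopy at 40× (50 μm scale bar). Islet boundaries, β-cells, central vein, sinusoids, trabeculae, and tubular necrosis or swelling were scored.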

Rattus norvegicus [6] = assay: Anti-diabetic activity against STZ-induced diabetic Wistar rat model assessed as decrease in dilatation of central vein at 10 mg/kg, po by H and E staining based analysis
Rattus norvegicus [7] = species: Rattus norvegicus; assay: Anti-diabetic activity against STZ-induced diabetic Wistar rat model assessed as increase increase in number of monocytes level; format: functional, organism-based
How it was run: (§2)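 STZ-diabetic Wistar rats in six groups (normal, vehicle 0.5% CMC oral, STZ, STZ + test compounds, STZ + pioglitazone); oral treatment started day 14 after STZ on day 1. Markers measured in serum, pancreatic homogenate or whole blood, as named in each line. Groups compared by one-way ANOVA.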

PANC-1 [8] = assay: Anti-diabetic activity against high glucose induced human PANC-1 cells assessed as decrease in glucose induced alpha-amylase expression by measuring by measuring minimum fractional index at 5 uM incubated for 23 hrs and measured after 24 hrs by flow cytometric analysis (reference value: 2887 +/- 95.87); format: functional
Rattus norvegicus [9] = assay: Antidiabetic activity against streptozotocin-induced Wistar rat assessed as change in uric acid level at 10 mg/kg, po administered for 21 days measured on day 35; format: functional, organism-based; conditions: time 35.0 day; how it was run: as §2
Rattus norvegicus [10] = species: Rattus norvegicus; assay: Anti-diabetic activity against STZ-induced diabetic Wistar rat model assessed as improvement in pancreas islet morphology […] by H and E staining based analysis; format: functional, organism-based; how it was run: as §1
Rattus norvegicus [11] = assay: Antidiabetic activity against STZ-induced oxidative stress in Wistar rats model assessed as reduction malondialdehyde level in pancreatic tissue at 10 mg/kg, po administered for 21 days measured on day 35; format: functional, organism-based; conditions: time 35.0 day; how it was run: as §2
[12] = target: alpha-glucosidase (Saccharomyces cerevisiae); assay: Inhibition of Saccharomyces cerevisiae alpha-glucosidase using 4-nitrophenyl-alpha-D-glucopyranoside as substrate incubated with compound for 15 to 20 min by absorbance based analysis
Rattus norvegicus [13] = species: Rattus norvegicus; assay: Anti-diabetic activity against STZ-induced diabetic Wistar rat model assessed as increase beta-cells […] by H and E staining based analysis; format: functional, organism-based; how it was run: as §1
Rattus norvegicus [14] = species: Rattus norvegicus; assay: Anti-diabetic activity against STZ-induced diabetic Wistar rat model assessed as reduced necrosis in pancreatic tissue […] by H and E staining based analysis; format: functional, organism-based; how it was run: as §1
Rattus norvegicus [15] = species: Rattus norvegicus; assay: Anti-diabetic activity against STZ-induced diabetic Wistar rat model assessed as increase in number of trabeculae cells […] by H and E staining based analysis; format: functional, organism-based; how it was run: as §1
Rattus norvegicus [16] = species: Rattus norvegicus; assay: Anti-diabetic activity against STZ-induced diabetic Wistar rat model assessed as reduced in swelling […] by H and E staining based analysis; format: functional, organism-based; how it was run: as §1
Rattus norvegicus [17] = species: Rattus norvegicus; assay: Anti-diabetic activity against STZ-induced diabetic Wistar rat model assessed as clear boundaries in pancreatic islet […] by H and E staining based analysis; format: functional, organism-based; how it was run: as §1

| SMILES | Activity (PANC-1 [1]) | Activity_index (Rattus norvegicus [2]) | Activity (Rattus norvegicus [3]) | Activity [4] | Activity (Rattus norvegicus [5]) | Activity (Rattus norvegicus [6]) | Activity (Rattus norvegicus [7]) | Activity_index (PANC-1 [8]) | Activity (Rattus norvegicus [9]) | Activity (Rattus norvegicus [10]) | Activity (Rattus norvegicus [11]) | IC50 [12] [µM] | Activity (Rattus norvegicus [13]) | Activity (Rattus norvegicus [14]) | Activity (Rattus norvegicus [15]) | Activity (Rattus norvegicus [16]) | Activity (Rattus norvegicus [17]) |
| --- | --- | --- | --- | --- | --- | --- | --- | --- | --- | --- | --- | --- | --- | --- | --- | --- | --- |
| C=CCOc1ccc(/C=C2\SC(=O)N(Cc3cccc([N+](=O)[O-])c3)C2=O)cc1OCC | Non-toxic | 674 | Active | Toxic | Active | Active | Active | 797 | Active | Active | Active | 9.8 | – | – | – | – | – |
| C#CCOc1ccc(/C=C2\SC(=O)N(Cc3cccc([N+](=O)[O-])c3)C2=O)cc1OCC | Non-toxic | 164 | Active | Toxic | – | – | Active | 109 | Active | – | Active | 5.15 | Active | Active | Active | Active | Active |
